# High-throughput results (PubChem)
# pCIP destab – p/CIP-EGFP fusion destabilizers, primary screen, fluorescence, F442A cells. Q05BA5. 16 h. decrease of EGFP signal, % at 10 µM. hit rate 0.01% among 290,000. AID 1984, 2009;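 active = EGFP signal decrease of at least 30% at 10 µM or well 3 SD below plate mean, unless failing retest; inactive = the rest, including hits failing retest or dose response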
# GPR7 antag – GPR7 receptor antagonists, primary screen, cell-based, fluorescence, single concentration; Neuropeptides B/W receptor type 1 (Homo sapiens), P48145; GPR7-expressing cells, fluorescence antagonist assay; inhibition, % at 4.4 µM; hit rate 1.1% among 290,000; in the data active = inhibition above about 16%, passing the limit was not always enough;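 note: cells stimulated with the agonist NPW; 0% = agonist with vehicle and 100% = vehicle without agonist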
# T cell modulator – modulators of CD8 T cell-vesicle binding, primary screen, mouse 2C CD8+ T cells, flow cytometry | 2C CD8+ T cell-vesicle binding; active compounds read low | response (vesicle binding), % at 7 µM | hit rate 0.068% among 330,000 | AID 2052, 2009;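 active = response, share of CD8 T cells binding vesicles, and their 90th percentile fluorescence all below set limits, cut at about 80% in these data, passing the limit was not always enough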;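 note: values below 100% mean blocked vesicle binding to the CD8+ T cells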
#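 Assay system – 2C mouse CD8+ T cells · Also added – QL9-loaded Drosophila micro-vesicles · Timing – Cell–vesicle co-incubation 1.5 h at 37 °C, staining 20 min on ice · Signal – flow cytometry of vesicle-bound cells · Measure – percent CD8+ FL2 mean versus row control · Controls – Peptide-free naked vesicles (low) and QL9 vesicles with 0.7% DMSO vehicle (high)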
# DSG3 Ab inh – inhibitors of pemphigus antibody binding to DSG3, primary screen, biochemical, bead-based, flow cytometry, scFv-GFP. hit rate 0.48% among 310,000. binding (percent of control), % at 10 µM. DSG3-coupled beads, scFv-anti-DSG3-GFP binding; active compounds read low;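 active = binding more than 3 SD below its plate's average and above zero; inconclusive = below that plate limit but binding exactly zero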;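 note: hits lower antibody fragment binding to DSG3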
# CHT block – inhibitors of human choline transporter CHT. High affinity choline transporter 1 (Homo sapiens), Q9GZV3. hit rate 0.86% among 310,000. CHT-expressing cells, membrane potential dye, choline response; active compounds read low. B-score at 10 µM;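 active = B-score over 3 SD under the library average, and starting fluorescence ratio not unusually high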;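 note: choline stimulus applied at its EC90 after an EC20 pre-addition; B-score computed on integrated fluorescence ratio after choline addition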
# Target sequence (Q9GZV3 whole entry, looked up): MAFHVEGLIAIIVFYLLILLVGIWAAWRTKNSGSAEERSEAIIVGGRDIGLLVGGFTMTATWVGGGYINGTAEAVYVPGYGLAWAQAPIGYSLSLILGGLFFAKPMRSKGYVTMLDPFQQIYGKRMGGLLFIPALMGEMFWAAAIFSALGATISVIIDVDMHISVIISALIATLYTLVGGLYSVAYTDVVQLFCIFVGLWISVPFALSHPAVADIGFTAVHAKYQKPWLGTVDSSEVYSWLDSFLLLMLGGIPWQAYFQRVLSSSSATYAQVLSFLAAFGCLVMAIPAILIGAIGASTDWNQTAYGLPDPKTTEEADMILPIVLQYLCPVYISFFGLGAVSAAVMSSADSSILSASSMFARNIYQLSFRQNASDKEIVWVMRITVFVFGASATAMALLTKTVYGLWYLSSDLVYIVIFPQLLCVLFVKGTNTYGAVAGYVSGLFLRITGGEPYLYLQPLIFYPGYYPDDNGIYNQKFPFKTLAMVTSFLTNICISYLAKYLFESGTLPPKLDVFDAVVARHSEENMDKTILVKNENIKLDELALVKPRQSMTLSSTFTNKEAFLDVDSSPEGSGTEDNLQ
# CHT PAM – CHT positive allosteric modulators, primary screen, cell-based, membrane potential dye, choline EC20. CHT-expressing cells; active compounds read high; LV-AA mutant CHT in HEK293 cells. B-score at 10 µM. hit rate 0.49% among 310,000. AID 488977, 2010;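 active = initial fluorescence not abnormally high and integrated response B-score, plate-corrected, over 3 SD above library mean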
# GPR7 antag cf – GPR7 receptor antagonists, confirmation, cell-based, fluorescence, single concentration; AID 1952, 2009; hit rate 52% among 2,400; shares compounds with GPR7 antag; inhibition, % at 4.4 µM; GPR7-expressing cells, calcium fluorescence antagonist mode; in the data active = inhibition above about 24%;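 note: stimulated with the GPR7 agonist NPW; 0% = agonist plus vehicle and 100% = vehicle alone without agonist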
# MCHR1 antag – MCHR1 antagonists in cells, counter-screen for GPR7 antagonist project, cell-based, fluorescence, human. shares compounds with GPR7 antag. hit rate 62% among 2,400. inhibition, % at 4.4 µM. MCHR1-expressing cells, fluorescence antagonist assay; in the data active = inhibition above about 22%;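 note: 0% = vehicle with agonist and 100% = vehicle without agonist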
# * marks the source's active call; other numbers are inactive results; i = inactive; ? = inconclusive; / = no result shown. Rows were chosen to be rich in hits. Some 2.3% of all compounds tested hit in one or more screens of this group.
SMILES,pCIP destab,GPR7 antag,T cell modulator,DSG3 Ab inh,CHT block,CHT PAM,GPR7 antag cf,MCHR1 antag
CC[n+]1c(/C=C/c2c[nH]c3ccccc23)ccc2cc(C)ccc21,-8,39*,/,/,/,/,37*,80*
O=C(/C=C/c1ccc(Cl)cc1)Nc1ccc(CN2CCOCC2)cc1,-5,28*,364,99,i,i,36*,55*
N#Cc1nc(COc2ccc(F)cc2)oc1N1CCC(Cc2ccccc2)CC1,-6,30*,557,97,i,i,48*,47*
Cc1ccccc1CNC(=O)c1ccc(CSCc2ccccc2)cc1,-1,32*,430,94,i,i,25*,48*
C=C1CC2(CC(c3ccccc3)OC(c3ccccc3)C2)OC1=O (centres undefined),/,/,/,86,/,/,/,/
NC(=O)c1ccsc1NC(=O)COC(=O)c1ccc(Cl)nc1,/,/,168,59*,i,i,/,/
CCCCn1c(N)c(N(CCOC)C(=O)CCNC(=O)c2ccccc2Cl)c(=O)[nH]c1=O,-54,26*,919,101,i,i,-4,-2
C[C@H](CO)N1C[C@H](C)[C@@H](CN(C)C(=O)Nc2cc(F)ccc2F)Oc2ncc(-c3cccc(F)c3)cc2C1=O,/,/,/,103,/,/,/,/
Cc1ccc([C@@H]2CC(=O)[C@@H]3CN(S(=O)(=O)c4ccc(C)cc4)[C@H](c4ccc(Cl)cc4)C[C@@H]3N2S(=O)(=O)c2ccc(Cl)cc2)cc1,/,/,/,98,/,/,/,/
Clc1cccc(CN2CCN(c3nc4nonc4nc3NC3CC3)CC2)c1,-2,27*,313,82,i,i,9,5
Cc1ccc(S(=O)(=O)N2CCOCC2)cc1NC(=O)COC(=O)COc1ccc(C#N)cc1,/,/,/,97,/,/,/,/
O=C(NCC1CC1(Cl)Cl)Nc1ccc(Cl)c(Cl)c1 (centres undefined),-27,33*,728,108,i,i,13,58*
Cc1cc(-c2ccc(C)c(S(=O)(=O)N3CCN(c4ccccn4)CC3)c2)on1,-4,28*,196,101,i,i,32*,62*
O=C(COc1ccccc1F)N1CCc2ccccc2C1,0,26*,405,96,i,i,34*,35*
Cc1cc(=O)n2[nH]c(-c3ccc(Cl)cc3)cc2n1,-8,-4,221,95,i,i,/,/
CCOCc1nc(N)nc(N)c1-c1cccc(Cl)c1,/,/,/,93,/,/,/,/
C=CCn1c(COc2ccc(Cl)cc2)nnc1SCc1ccc(C#N)cc1,-4,27*,431,105,i,i,41*,47*
CN(C)CCCNS(=O)(=O)c1ccc(NC2CCCCCC2)c([N+](=O)[O-])c1,5,23*,181,101,i,i,48*,51*
CC(C)(C)c1cc(CP(=O)(c2ccccc2)c2ccccc2)cc(C(C)(C)C)c1O,-7,35*,111,119,i,i,30*,42*
CN(C)CCNC(=O)c1ccc(COc2ccc(Cl)cc2Cl)cc1,-4,30*,306,99,i,i,40*,52*
COCCN(C(=O)COC(=O)C12CC3CC(CC(O)(C3)C1)C2)c1c(N)n(Cc2ccccc2)c(=O)[nH]c1=O,/,/,/,99,/,/,/,/
COc1ccc(OCC(=O)N2CCN(c3nnc(-c4ccccc4)c4ccccc34)CC2)cc1,-10,-6,449,119,i,i,/,/
Cc1ccc(C2c3[nH]c4ccccc4c3C[C@H]3C(=O)N(c4ccccc4C(=O)NCCN4CCOCC4)C(=O)N23)cc1 (some centres undefined),-6,28*,241,105,i,i,7,22*
O=C(Nc1ccc2c(c1)OCO2)NC1(C(F)(F)F)Oc2ccccc2O1,4,8,139,96,i,i,/,/
COCCCNC(=S)N1CCC(NC(=O)Nc2ccc(C)cc2)CC1,-21,21*,i,101,i,i,0,1
SMILES,pCIP destab,GPR7 antag,T cell modulator,DSG3 Ab inh,CHT block,CHT PAM,GPR7 antag cf,MCHR1 antag
O=C(NCCc1ccccc1)C1CCN(C2CCN(Cc3ccco3)CC2)CC1,-14,-21,483,112,i,i,/,/
CCN(Cc1ccccc1)Cc1nnnn1Cc1ccccc1,14,26*,260,95,i,i,18,16
CN(C)CCCN(C(=O)C1=COCCO1)c1nc2ccc(Br)cc2s1,-11,36*,473,104,i,i,55*,64*
CCCCn1c(N)c(N(CCOC)C(=O)CN2C(=O)C3CCCCC3C2=O)c(=O)[nH]c1=O (centres undefined),/,/,417,100,/,/,/,/
O=C(c1ccccn1)N(CC1CCCO1)C1(C(=O)NC2CCCCC2)CCCCC1 (centres undefined),7,6,182,108,i,i,/,/
O=C(NCCCN1CCOCC1)c1ccccc1N1C(=O)[C@@H]2Cc3c([nH]c4ccccc34)C(c3cccc(Cl)c3)N2C1=O (some centres undefined),-1,27*,291,99,i,i,25*,35*
O=C(Cn1ccc(=O)[nH]c1=O)c1ccc([N+](=O)[O-])o1,/,/,/,105,/,/,/,/
Cn1c(Cc2cccc3ccccc23)nnc1SCc1ccc([N+](=O)[O-])cc1,-2,29*,399,98,i,i,1,15
O/N=C/c1ccccc1OCc1ccc(Cl)cc1,-10,27*,154,108,i,i,7,12
Cc1ccc(NC(=O)CSc2nn(-c3ccccc3)c(=S)s2)cc1S(=O)(=O)N(C)C,-14,21*,705,104,i,i,56*,68*
CCCNC(=O)c1onc(CSc2ccncc2)c1C(=O)NCCC,-8,/,919,99,i,i,/,/
COCCCNCCCOc1ccc(Cl)cc1C(C)(C)C,-5,22*,305,114,i,i,26*,33*
CCN(CC)CCN1C(=O)/C(=C\c2ccc(Cl)c([N+](=O)[O-])c2)SC1=Nc1ccc(OC)cc1,-9,46*,324,113,i,i,75*,60*
